Assay results as given in ChEMBL document CHEMBL1240443, “A study of cytotoxicity of novel chlorokojic acid derivatives with their antimicrobial and antiviral activities” (Eur J Med Chem, 2010).
Converted amounts (≈) assume the structure as drawn.

How the values were obtained:
[1] = system: Acinetobacter baumannii; assay: Antimicrobial activity against cephalosporin-resistant Acinetobacter baumannii by spectrophotometry; format: functional
In short: (§1)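 Broth microdilution in Mueller–Hinton broth. Two-fold dilutions from 256 to 0.125 µg/mL. Inoculum 10^5 c.f.u./mL, diluted from a McFarland 0.5 culture. Incubated at 35 °C for 24 h and 48 h in a humid chamber, triplicate.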

[2] = system: Acinetobacter baumannii; assay: Antimicrobial activity against Acinetobacter baumannii RSKK 02026 by spectrophotometry; format: functional; in short: as §1
[3] = system: Proteus mirabilis; assay: Antimicrobial activity against extended spectrum beta lactamase expressing Proteus mirabilis by spectrophotometry; format: functional; in short: as §1
[4] = system: Candida parapsilosis; assay: Antifungal activity against Candida parapsilosis ATCC 22019 by spectrophotometry; format: functional; conditions: Lodderomyces parapsilosis
In short: (§2)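 Yeast broth microdilution in RPMI-1640 with L-glutamine, buffered to pH 7 with MOPS. Inoculum 10^5 c.f.u./mL, prepared by the spectrophotometric method. Two-fold dilutions from 256 to 0.125 µg/mL. Incubated at 35 °C for 24 h and 48 h in a humid chamber, triplicate.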

[5] = system: Proteus mirabilis; assay: Antimicrobial activity against Proteus mirabilis ATCC 7002 by spectrophotometry; format: functional; in short: as §1
[6] = system: Pseudomonas aeruginosa; assay: Antimicrobial activity against trimethoprim-sulfamethoxazole and tazobactum-induced Pseudomonas aeruginosa by spectrophotometry; format: functional; in short: as §1
[7] = system: Escherichia coli; assay: Antimicrobial activity against extended spectrum beta lactamase expressing Escherichia coli by spectrophotometry; format: functional; in short: as §1
[8] = system: Candida albicans; assay: Antifungal activity against Candida albicans ATCC 10231 by spectrophotometry; format: functional; in short: as §2
[9] = system: Escherichia coli; assay: Antimicrobial activity against Escherichia coli ATCC 35218 by spectrophotometry; format: functional; in short: as §1
[10] = system: Klebsiella pneumoniae; assay: Antimicrobial activity against Klebsiella pneumoniae RSKK 574 by spectrophotometry; format: functional; in short: as §1
[11] = system: Klebsiella pneumoniae; assay: Antimicrobial activity against extended spectrum beta lactamase expressing Klebsiella pneumoniae by spectrophotometry; format: functional; in short: as §1
[12] = system: Staphylococcus aureus; assay: Antimicrobial activity against methicillin-resistant Staphylococcus aureus by spectrophotometry; format: functional; in short: as §1
[13] = system: Enterococcus faecalis; assay: Antimicrobial activity against Enterococcus faecalis ATCC 29212 by spectrophotometry; format: functional; in short: as §1
[14] = system: Enterococcus faecalis; assay: Antimicrobial activity against cephalosporin-resistant Enterococcus faecalis by spectrophotometry; format: functional; in short: as §1
[15] = system: Bacillus subtilis; assay: Antimicrobial activity against Bacillus subtilis ATCC 6633 by spectrophotometry; format: functional; in short: as §1
[16] = system: Bacillus subtilis; assay: Antimicrobial activity against ceftriaxone-resistant Bacillus subtilis by spectrophotometry; format: functional; in short: as §1
[17] = Cytotoxicity against MDBK cells after 48 hrs; format: cell-based, Bos taurus; conditions: cattle
[18] = system: Human respirovirus 3; assay: Antiviral activity against parainfluenza-3 virus infected in Vero cells assessed as reduction of virus-induced cytopathic effect; format: functional
In short: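 Vero cells grown in EMEM with 10% fetal calf serum. Two-fold dilutions from 51.2 to 0.012 µg/mL, with PI-3 added at its TCID50-based titre, held 2 h at 37 °C in 5% CO2. CPE scored by microscope against untreated controls, giving the CPE-inhibitory concentration range.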

[19] = Cytotoxicity against african green monkey Vero cells after 48 hrs; format: cell-based; conditions: chlorocebus sabaeus
In short: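 Confluent cell monolayers exposed to two-fold (Log2) dilutions of each sample (51.2–0.012 µg/mL) in EMEM, 5% CO2, 37 °C, 48 h. Scored by light microscopy against untreated cultures; rows damaging all cells counted toxic. Maximum non-toxic concentration (MNTC, µg/mL) taken as highest concentration leaving cells unaffected. Vero grown in EMEM/10% fetal calf serum with streptomycin/penicillin.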

[20] = system: Pseudomonas aeruginosa; assay: microbe, parasite or virus in culture; conditions: ATCC 10145

Row | Compound | MIC [1] | MIC [2] | MIC [3] | MIC [4] | MIC [5] | MIC [6] | MIC [7] | MIC [8] | MIC [9] | MIC [10] | MIC [11] | MIC [12] | MIC [13] | MIC [14] | MIC [15] | MIC [16] | MNTC at 48 h [17] | CPE-inhibitory concentration [18] | MNTC at 48 h [19] | MIC [20]
1 | O=c1cc(CCl)oc(CN2CCC(O)(c3ccc(Cl)c(C(F)(F)F)c3)CC2)c1O | 16 µg/mL (≈ 35.4 µM) | 4 µg/mL (≈ 8.84 µM) | 64 µg/mL (≈ 142 µM) | 8 µg/mL (≈ 17.7 µM) | 8 µg/mL (≈ 17.7 µM) | 16 µg/mL (≈ 35.4 µM) | 64 µg/mL (≈ 142 µM) | 4 µg/mL (≈ 8.84 µM) | 4 µg/mL (≈ 8.84 µM) | 4 µg/mL (≈ 8.84 µM) | 64 µg/mL (≈ 142 µM) | 64 µg/mL (≈ 142 µM) | 16 µg/mL (≈ 35.4 µM) | 32 µg/mL (≈ 70.8 µM) | 1 µg/mL (≈ 2.21 µM) | 2 µg/mL (≈ 4.42 µM) | 0.8 µg/mL | 0.05 µg/mL | 0.4 µg/mL | 2 µg/mL (≈ 4.42 µM)
2 | C[C@H]1COc2c(N3CCN(C)CC3)c(F)cc3c(=O)c(C(=O)O)cn1c23.C[C@H]1COc2c(N3CCN(C)CC3)c(F)cc3c(=O)c(C(=O)O)cn1c23.O [LEVOFLOXACIN] | 64 µg/mL | 0.12 µg/mL | 1 µg/mL |  | < 0.12 µg/mL |  |  |  |  | < 0.12 µg/mL |  | 128 µg/mL | 0.5 µg/mL | 32 µg/mL |  |  |  |  |  | 
3 | O=c1cc(CCl)oc(CN2CCN(Cc3ccc(F)cc3)CC2)c1O | 64 µg/mL (≈ 174 µM) | 32 µg/mL (≈ 87.2 µM) | 64 µg/mL (≈ 174 µM) | 16 µg/mL (≈ 43.6 µM) | 16 µg/mL (≈ 43.6 µM) | 64 µg/mL (≈ 174 µM) | 64 µg/mL (≈ 174 µM) | 16 µg/mL (≈ 43.6 µM) | 16 µg/mL (≈ 43.6 µM) | 16 µg/mL (≈ 43.6 µM) | 64 µg/mL (≈ 174 µM) | 64 µg/mL (≈ 174 µM) | 16 µg/mL (≈ 43.6 µM) | 32 µg/mL (≈ 87.2 µM) | 32 µg/mL (≈ 87.2 µM) | 64 µg/mL (≈ 174 µM) | 1.6 µg/mL | 0.05 µg/mL | 0.4 µg/mL | 16 µg/mL (≈ 43.6 µM)
4 | CC1COc2c(N3CCN(C)CC3)c(F)cc3c(=O)c(C(=O)O)cn1c23 (stereo unspecified) [OFLOXACIN] | 64 µg/mL (≈ 177 µM) | 0.12 µg/mL (≈ 0.332 µM) | 1 µg/mL (≈ 2.77 µM) |  | < 0.12 µg/mL |  |  |  |  | < 0.12 µg/mL |  | 64 µg/mL (≈ 177 µM) | 1 µg/mL (≈ 2.77 µM) | 32 µg/mL (≈ 88.6 µM) |  |  |  |  |  | 
5 | Nc1nc2c(ncn2COCCO)c(=O)[nH]1 [ACYCLOVIR] |  |  |  |  |  |  |  |  |  |  |  |  |  |  |  |  | 1.6 µg/mL | 0.012 µg/mL |  | 
6 | CC(=O)C1(c2ccccc2)CCN(Cc2oc(CCl)cc(=O)c2O)CC1 | 16 µg/mL (≈ 42.6 µM) | 4 µg/mL (≈ 10.6 µM) | 64 µg/mL (≈ 170 µM) | 8 µg/mL (≈ 21.3 µM) | 16 µg/mL (≈ 42.6 µM) | 16 µg/mL (≈ 42.6 µM) | 64 µg/mL (≈ 170 µM) | 4 µg/mL (≈ 10.6 µM) | 8 µg/mL (≈ 21.3 µM) | 8 µg/mL (≈ 21.3 µM) | 64 µg/mL (≈ 170 µM) | 128 µg/mL (≈ 341 µM) | 64 µg/mL (≈ 170 µM) | 128 µg/mL (≈ 341 µM) | 1 µg/mL (≈ 2.66 µM) | 2 µg/mL (≈ 5.32 µM) | 0.4 µg/mL |  | 0.4 µg/mL | 4 µg/mL (≈ 10.6 µM)
7 | O=c1cc(CCl)oc(CN2CCN(C(c3ccccc3)c3ccc(Cl)cc3)CC2)c1O (stereo unspecified) | 16 µg/mL (≈ 34.8 µM) | 4 µg/mL (≈ 8.71 µM) | 64 µg/mL (≈ 139 µM) | 8 µg/mL (≈ 17.4 µM) | 8 µg/mL (≈ 17.4 µM) | 16 µg/mL (≈ 34.8 µM) | 64 µg/mL (≈ 139 µM) | 4 µg/mL (≈ 8.71 µM) | 4 µg/mL (≈ 8.71 µM) | 4 µg/mL (≈ 8.71 µM) | 64 µg/mL (≈ 139 µM) | 64 µg/mL (≈ 139 µM) | 16 µg/mL (≈ 34.8 µM) | 32 µg/mL (≈ 69.7 µM) | 1 µg/mL (≈ 2.18 µM) | 2 µg/mL (≈ 4.35 µM) | 0.4 µg/mL | 0.1 µg/mL | 0.4 µg/mL | 2 µg/mL (≈ 4.35 µM)
8 | CCOC(=O)C1=C[C@@H](OC(CC)CC)[C@H](NC(C)=O)[C@@H](N)C1 [OSELTAMIVIR] |  |  |  |  |  |  |  |  |  |  |  |  |  |  |  |  |  | 0.012 µg/mL | 1.6 µg/mL | 
9 | GENTAMICIN |  |  |  |  |  | 2 µg/mL |  |  |  |  |  |  |  |  |  |  |  |  |  | 
10 | O=c1cc(CCl)oc(CN2CCC(O)(c3ccc(Br)cc3)CC2)c1O | 16 µg/mL (≈ 37.3 µM) | 4 µg/mL (≈ 9.33 µM) | 64 µg/mL (≈ 149 µM) | 8 µg/mL (≈ 18.7 µM) | 8 µg/mL (≈ 18.7 µM) | 16 µg/mL (≈ 37.3 µM) | 64 µg/mL (≈ 149 µM) | 4 µg/mL (≈ 9.33 µM) | 4 µg/mL (≈ 9.33 µM) | 4 µg/mL (≈ 9.33 µM) | 64 µg/mL (≈ 149 µM) | 64 µg/mL (≈ 149 µM) | 16 µg/mL (≈ 37.3 µM) | 32 µg/mL (≈ 74.6 µM) | 1 µg/mL (≈ 2.33 µM) | 2 µg/mL (≈ 4.67 µM) | 0.4 µg/mL | 0.05 µg/mL | 0.8 µg/mL | 2 µg/mL (≈ 4.67 µM)
11 | O=c1cc(CCl)oc(CN2CCN(Cc3ccc(Cl)c(Cl)c3)CC2)c1O | 16 µg/mL (≈ 38.3 µM) | 8 µg/mL (≈ 19.2 µM) | 64 µg/mL (≈ 153 µM) | 8 µg/mL (≈ 19.2 µM) | 16 µg/mL (≈ 38.3 µM) | 16 µg/mL (≈ 38.3 µM) | 4 µg/mL (≈ 9.58 µM) | 4 µg/mL (≈ 9.58 µM) | 8 µg/mL (≈ 19.2 µM) | 8 µg/mL (≈ 19.2 µM) | 4 µg/mL (≈ 9.58 µM) | 128 µg/mL (≈ 306 µM) | 16 µg/mL (≈ 38.3 µM) | 128 µg/mL (≈ 306 µM) | 1 µg/mL (≈ 2.39 µM) | 2 µg/mL (≈ 4.79 µM) | 0.4 µg/mL | 0.05 µg/mL | 0.8 µg/mL | 4 µg/mL (≈ 9.58 µM)
12 | OC(Cn1cncn1)(Cn1cncn1)c1ccc(F)cc1F [FLUCONAZOLE] |  |  |  | 4 µg/mL (≈ 13.1 µM) |  |  |  | 2 µg/mL (≈ 6.53 µM) |  |  |  |  |  |  |  |  |  |  |  | 
13 | CC(C)(C)OC(=O)N1CCN(Cc2oc(CCl)cc(=O)c2O)CC1 | 16 µg/mL (≈ 44.6 µM) | 8 µg/mL (≈ 22.3 µM) | 64 µg/mL (≈ 178 µM) | 8 µg/mL (≈ 22.3 µM) | 16 µg/mL (≈ 44.6 µM) | 16 µg/mL (≈ 44.6 µM) | 64 µg/mL (≈ 178 µM) | 4 µg/mL (≈ 11.1 µM) | 8 µg/mL (≈ 22.3 µM) | 8 µg/mL (≈ 22.3 µM) | 64 µg/mL (≈ 178 µM) | 128 µg/mL (≈ 357 µM) | 8 µg/mL (≈ 22.3 µM) | 128 µg/mL (≈ 357 µM) | 1 µg/mL (≈ 2.79 µM) | 2 µg/mL (≈ 5.57 µM) | 0.8 µg/mL | 0.2 µg/mL | 0.4 µg/mL | 4 µg/mL (≈ 11.1 µM)
14 | CC1(C)S[C@@H]2[C@H](NC(=O)[C@H](N)c3ccccc3)C(=O)N2[C@H]1C(=O)O [AMPICILLIN] | > 128 µg/mL | 2 µg/mL (≈ 5.72 µM) | > 128 µg/mL |  | 2 µg/mL (≈ 5.72 µM) |  | > 128 µg/mL |  |  | 2 µg/mL (≈ 5.72 µM) | > 128 µg/mL | > 128 µg/mL | 0.5 µg/mL (≈ 1.43 µM) | > 128 µg/mL | 0.12 µg/mL (≈ 0.343 µM) | 0.5 µg/mL (≈ 1.43 µM) |  |  |  | 
15 | CC(=O)N1CCN(c2ccc(OCC3COC(Cn4ccnc4)(c4ccc(Cl)cc4Cl)O3)cc2)CC1 (stereo unspecified) [KETOCONAZOLE] |  |  |  | 1 µg/mL (≈ 1.88 µM) |  |  |  | 1 µg/mL (≈ 1.88 µM) |  |  |  |  |  |  |  |  |  |  |  | 
